Data set [1] can be described thus: melting temperature; fluorescence melt of hairpins on a sequencing array, two-state fit, raised by 9.35 °C to match UV melts. The settings on record: sodium 0.088 M. The method, boiled down: (§1)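 On a sequenced MiSeq flow cell, library hairpins with annealed Cy3 and quencher oligos were imaged for Cy3 fluorescence in 2.5 °C steps up to 60 °C, in 50 mM Na-HEPES pH 8.0, 25 mM NaCl. Normalisation used pre-quench Cy3 and control constructs. Bootstrapped two-state fits gave melting temperature and folding enthalpy, combined by inverse variance across four replicates and with fitted temperatures raised by 9.35 °C to match UV melts.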

A short description of data set [2]: folding enthalpy; higher = less favourable; fluorescence melt of hairpins on a sequencing array, two-state fit. The conditions noted are these: sodium 0.088 M. The method, boiled down: as §1

As for GCATCACGAAAGTGCTGC (((.(((....))).))), the Tm in data set [1] amounted to 52.4 °C. Besides, in data set [2], the folding enthalpy was -44 kcal/mol.

On to GCATCACGAAAGTGTGC (((.(((....)))))), for which, in data set [1], the Tm came out at 56 °C. Besides, in data set [2], the folding enthalpy is -39.2 kcal/mol.

GCATCAGGAAACCGATGC (((((.(....).))))): in data set [1], the Tm was found to be 50 °C. Further, in data set [2], the folding enthalpy is -33.4 kcal/mol.

As for GCATCAGGAAACTGATAC (.(((((....))))).), the Tm in data set [1] was 34.2 °C. Besides, in data set [2], the folding enthalpy was -18.7 kcal/mol.

On to GCATCAGGAAACTGATGC (((((((....))))))), for which the Tm in data set [1] turned out to be 67.1 °C. The folding enthalpy in data set [2] was -46.9 kcal/mol.

On to GCATCCGAAAGGAATTGC ((((((....)))..))), for which the Tm in data set [1] was 36.9 °C. For the same sequence, in data set [2], the folding enthalpy was -20.2 kcal/mol.

As for GCATCCGAAAGGACATGC ((((((....)))..))), the Tm in data set [1] was 43.3 °C. Moreover, the folding enthalpy in data set [2] was -23.1 kcal/mol.

Regarding GCATCCGAAAGGAGTGC ((((((....))).))), the Tm in data set [1] came out at 51.2 °C. For the same sequence, in data set [2], the folding enthalpy is -22.5 kcal/mol.

As to GCATCCGAAAGGATGTGC ((((((....)))..))), in data set [1], the Tm turned out to be 60.5 °C. Further, the folding enthalpy in data set [2] was -18.9 kcal/mol.

On to GCATCCGGAAACGGACAC (..((((....))))..), for which, in data set [1], the Tm turned out to be 21.6 °C. Further, the folding enthalpy in data set [2] was -12.7 kcal/mol.

Take GCATCGAAAGATGC (((((....))))): in data set [1], the Tm came out at 69.2 °C. The folding enthalpy in data set [2] is -31.8 kcal/mol.

As to GCATCGCGAAAGCAAGGC ((.(.((....)).).)), the Tm in data set [1] is 39.6 °C. Moreover, the folding enthalpy in data set [2] is -12.7 kcal/mol.

For GCATCGCGAAAGCACTGC (((..((....))..))), in data set [1], the Tm is 38.5 °C. Also, the folding enthalpy in data set [2] is -14.7 kcal/mol.

Turning to GCATCGCGAAAGCCATGC ((((.((....)).)))), the Tm in data set [1] stood at 56.3 °C. Also, the folding enthalpy in data set [2] is -35.7 kcal/mol.

For GCATCGCGAAAGCCTTGC (((..((....))..))), the Tm in data set [1] was 38.3 °C. In addition, the folding enthalpy in data set [2] was -16.7 kcal/mol.

As to GCATCGCGAAAGCGCGGC ((..(((....)))..)), the Tm in data set [1] amounted to 44.7 °C. Also, the folding enthalpy in data set [2] is -14.8 kcal/mol.

Consider GCATCGCGAAAGCGGCGC ((..(((....)))..)), for which, in data set [1], the Tm amounted to 57.3 °C. Besides, the folding enthalpy in data set [2] was -21.2 kcal/mol.

As for GCATCGCGAAAGCGTCGC ((..(((....)))..)), the Tm in data set [1] amounted to 42.1 °C. The folding enthalpy in data set [2] was -11.5 kcal/mol.

As for GCATCGCGAAAGCTCTGC (((..((....))..))), the Tm in data set [1] came out at 36.8 °C. The folding enthalpy in data set [2] is -15.9 kcal/mol.

As to GCATCGGCGAAAGCCTGC (((..(((....)))))), the Tm in data set [1] amounted to 39.8 °C. Moreover, the folding enthalpy in data set [2] was -15.2 kcal/mol.

In the case of GCATCGGGAAACCGACAC (..((((....))))..), the Tm in data set [1] amounted to 25.8 °C. Also, in data set [2], the folding enthalpy was -11.9 kcal/mol.

As for GCATCGGGAAACTGGTGC (((.(.(....).).))), the Tm in data set [1] was 42.7 °C. In addition, the folding enthalpy in data set [2] was -29 kcal/mol.

Regarding GCATCTGGAAACAAATGC ((((.((....)).)))), the Tm in data set [1] came to 32.6 °C. Moreover, in data set [2], the folding enthalpy is -21.8 kcal/mol.

With GCATCTGGAAACAGACGC ((.((((....)))).)), the Tm in data set [1] was determined as 44.2 °C. Further, in data set [2], the folding enthalpy is -33 kcal/mol.

As for GCATCTGGAAACAGATAC (.(((((....))))).), the Tm in data set [1] came out at 36.3 °C. The folding enthalpy in data set [2] is -16.8 kcal/mol.

On to GCATCTGGAAACAGGTGC (((.(((....))).))), for which the Tm in data set [1] was 52.2 °C. In addition, the folding enthalpy in data set [2] is -40.5 kcal/mol.

On to GCATCTGGAAACGGATGC (((((.(....).))))), for which, in data set [1], the Tm is 53.8 °C. Besides, the folding enthalpy in data set [2] was -44.6 kcal/mol.

Consider GCATGCGAAAGCAACTGC ((((((....)))..))), for which, in data set [1], the Tm turned out to be 40.2 °C. For the same sequence, the folding enthalpy in data set [2] was -14.2 kcal/mol.

GCATGCGGAAACACACGC ((.((.(....).)).)): the Tm in data set [1] worked out at 30.4 °C. The folding enthalpy in data set [2] was -10.2 kcal/mol.

For the sequence GCATGCGGAAACACATGC (((((.(....).))))), the Tm in data set [1] stood at 49.7 °C. Besides, the folding enthalpy in data set [2] is -42 kcal/mol.

In the case of GCATGCGGAAACGCACGC ((.((((....)))).)), in data set [1], the Tm came out at 52.1 °C. The folding enthalpy in data set [2] is -25.7 kcal/mol.

As to GCATGCGGAAACGTATGC ((((.((....)).)))), the Tm in data set [1] is 56.1 °C. For the same sequence, the folding enthalpy in data set [2] was -41.4 kcal/mol.

With GCATGGCCGAAAGGCTGC (((..(((....)))))), in data set [1], the Tm came out at 53.3 °C. In addition, the folding enthalpy in data set [2] is -13.2 kcal/mol.

For GCATGGCGAAAGCCACGC ((.((((....)))).)), the Tm in data set [1] was determined as 60.9 °C. Moreover, the folding enthalpy in data set [2] is -17.6 kcal/mol.

For the sequence GCATGGCGAAAGCCCAGC ((..(((....)))..)), the Tm in data set [1] came out at 46.3 °C. For the same sequence, the folding enthalpy in data set [2] is -12 kcal/mol.

Take GCATGGCGAAAGCCCCGC ((..(((....)))..)): the Tm in data set [1] was determined as 29.6 °C. Further, the folding enthalpy in data set [2] is -12.4 kcal/mol.

Consider GCATGGCGAAAGCCCGGC ((..(((....)))..)), for which the Tm in data set [1] came to 43.3 °C. In addition, in data set [2], the folding enthalpy is -15.7 kcal/mol.

On to GCATGGCGAAAGCCGCGC ((..(((....)))..)), for which the Tm in data set [1] was found to be 61.1 °C. Further, in data set [2], the folding enthalpy is -19.7 kcal/mol.

Consider GCATGGCGAAAGCCGGGC ((..(((....)))..)), for which the Tm in data set [1] was 60.4 °C. Also, the folding enthalpy in data set [2] is -17.7 kcal/mol.

For the sequence GCATGGCGAAAGCCTAGC ((..(((....)))..)), in data set [1], the Tm came out at 52.1 °C. Further, the folding enthalpy in data set [2] is -17.9 kcal/mol.

For the sequence GCATGGCGAAAGCCTGC (((.(((....)))))), in data set [1], the Tm came to 63.8 °C. Further, the folding enthalpy in data set [2] is -27 kcal/mol.

For GCATGGCGAAAGCGAGGC ((.(.((....)).).)), the Tm in data set [1] was found to be 47.3 °C. Also, the folding enthalpy in data set [2] is -19 kcal/mol.

For the sequence GCATGGCGAAAGCGGTGC (((..((....))..))), the Tm in data set [1] amounted to 56.1 °C. In data set [2], the folding enthalpy was -23.8 kcal/mol.

As for GCATGGCGAAAGCTTTGC (((..((....))..))), in data set [1], the Tm is 46.7 °C. In data set [2], the folding enthalpy is -21.4 kcal/mol.

In the case of GCATGGGGAAACCTGTGC (((..((....))..))), the Tm in data set [1] came out at 44.3 °C. For the same sequence, in data set [2], the folding enthalpy was -30.3 kcal/mol.

On to GCATGGTCGAAAGACTGC (((..(((....)))))), for which the Tm in data set [1] worked out at 39.8 °C. Besides, the folding enthalpy in data set [2] is -18.1 kcal/mol.

Turning to GCATGTGGAAACATGTGC (((..((....))..))), the Tm in data set [1] was 49.6 °C. The folding enthalpy in data set [2] is -31.6 kcal/mol.

Take GCATTACGAAAGTACTGC (((.(((....))).))): the Tm in data set [1] amounted to 46.4 °C. For the same sequence, in data set [2], the folding enthalpy is -36.5 kcal/mol.

Consider GCATTACGAAAGTATGC (((.(((....)))))), for which the Tm in data set [1] came out at 48.7 °C. Besides, the folding enthalpy in data set [2] is -26.9 kcal/mol.

Take GCATTAGGAAACTAACGC ((.((((....)))).)): in data set [1], the Tm was found to be 31.7 °C. Besides, in data set [2], the folding enthalpy was -22.6 kcal/mol.

As to GCATTCGAAAGAAAGTGC ((((((....)))..))), the Tm in data set [1] was found to be 30.4 °C. Besides, the folding enthalpy in data set [2] is -12.4 kcal/mol.

As for GCATTCGAAAGAACATGC ((((((....)))..))), the Tm in data set [1] stood at 33 °C. The folding enthalpy in data set [2] is -15.8 kcal/mol.

For the sequence GCATTCGAAAGAAGCTGC ((((((....)))..))), the Tm in data set [1] is 40.8 °C. In addition, the folding enthalpy in data set [2] is -23.5 kcal/mol.

On to GCATTCGAAAGAAGTTGC ((((((....)))..))), for which the Tm in data set [1] amounted to 26 °C. For the same sequence, the folding enthalpy in data set [2] was -7.36 kcal/mol.

For the origin of these results see the array DNA melting data of Ke et al. (doi:10.1101/2024.01.08.574731).
